This is a sample that favours compounds with a hit; in the whole collection about 2.7% have one here.
OXTR potentiator – potentiates the human oxytocin receptor response | P30559 | CHO-OTR cells, Fluo-8 calcium fluorescence, potentiator mode; 0% = oxytocin EC15, 100% = EC100 | activation, % at 3 µM | 320,000 compounds, 0.061% hits;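 active = activation above that plate's cutoff, the mean activation of tested compounds plus 3 SD, cut at about 6.6% in these data, passing the limit was not always enough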;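 also: 100% uses oxytocin at 75 nM as the full agonist control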
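System: human OTR in CHO cells / Also added: sub-maximal oxytocin, roughly EC15 / Control set: EC15 oxytocin low, 75 nM oxytocin high / Schedule: 6 min compound pre-incubation at room temperature, 100 s kinetic read / Compound: single-point 3.0 µM / Replication: singlicate / Technique: Fluo-8 calcium dye fluorescence / Read-out basis: % activation of max/min ratio relative to oxytocin controls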
CHO parental Ca – counter-screen for OX1R antagonists: effect in parental CHO cells | parental CHO-K1, ATP-induced calcium, Fluo-8 fluorescence | inhibition, % at 5.6 µM | 330,000 compounds, 0.63% hits;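 active = inhibition above that plate's mean sample inhibition plus 3 SD, cut at about 26% in these data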;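 also: 0% = ATP-challenged DMSO wells and 100% = DMSO wells without ATP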
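Material: parental CHO cells / Compound: single nominal dose of 5.6 µM per compound / Signal: Fluo-8 fluorescence / Replicates: singlicate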
OX1R antag-1 – blocks the human orexin 1 receptor | O43613 | 330,000 compounds, 0.43% hits | inhibition, % at 5 µM | AID 434989 | CHO/OX1R cells, Fluo-8 calcium fluorescence, orexin A;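 active = inhibition above its plate's threshold, mean inhibition of all tested compounds on the plate plus 3 SD, cut at about 37% in these data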;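 also: 0% = orexin A challenge wells and 100% = SB-334867-A antagonist wells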
Target sequence (O43613 whole entry, looked up): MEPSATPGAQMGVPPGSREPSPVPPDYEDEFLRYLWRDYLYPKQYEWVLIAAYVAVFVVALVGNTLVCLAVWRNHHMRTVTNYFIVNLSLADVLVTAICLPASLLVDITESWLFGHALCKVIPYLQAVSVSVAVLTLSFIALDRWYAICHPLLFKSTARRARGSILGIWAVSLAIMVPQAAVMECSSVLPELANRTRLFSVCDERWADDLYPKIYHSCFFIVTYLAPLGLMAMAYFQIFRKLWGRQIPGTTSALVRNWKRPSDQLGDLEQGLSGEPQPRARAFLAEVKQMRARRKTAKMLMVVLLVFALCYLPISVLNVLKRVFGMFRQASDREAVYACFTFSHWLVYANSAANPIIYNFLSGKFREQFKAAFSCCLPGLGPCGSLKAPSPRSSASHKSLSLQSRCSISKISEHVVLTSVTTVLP
OX1R antag-2 – blocks the human orexin 1 receptor; AID 485270; O43613; OX1R-expressing cells, FRET antagonist read-out; 330,000 compounds, 1.8% hits; inhibition, % at 6.6 µM; in the data active = inhibition mostly above about 38%, no sharp cut-off; inactive = mostly below about 40%;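 also: 0% = agonist challenge alone and 100% = reference antagonist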
OXTR ag – activates the human oxytocin receptor; P30559; CHO-OTR cells, Fluo-8 calcium fluorescence; normalized: DMSO 0%, oxytocin 100%; activation, % at 3 µM; 320,000 compounds, 0.32% hits; AID 2435;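 active = activation above the mean of all tested compounds plus 3 SD, cutoff set per screening run, cut at about 20% in these data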;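 also: peak over basal fluorescence ratio from a 100 s FLIPR kinetic read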
V1aR counter – activates human V1a receptor in oxytocin agonist counter-screen; P37288; CHO-V1R cells, Fluo-8 calcium fluorescence, agonist mode; 0% DMSO, 100% 3 nM vasopressin; activation, % at 3 µM; 320,000 compounds, 0.25% hits; AID 2797;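 active = activation above the mean activation of all tested compounds plus 3 SD, per screening run, cut at about 20% in these data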;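 also: signal is peak over basal fluorescence ratio across a 100 second FLIPR read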
OX1R HTRF confirm – confirmation of human orexin 1 receptor antagonists, HTRF format; shares compounds with OX1R antag-2; OX1R-expressing cells, HTRF antagonist assay; inhibition, % at 6.6 µM; 1,800 compounds, 49% hits; in the data active = inhibition above about 55%;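 also: CHO cells expressing OX1R stimulated with orexin A at about EC80; 0% = agonist challenge alone and 100% = reference antagonist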
CHO-K1 HTRF cnt – counter-screen: parental CHO-K1 HTRF response | inhibition, % at 6.6 µM | parental CHO-K1 cells, HTRF counterscreen | AID 493232 | shares compounds with OX1R antag-2 | 1,800 compounds, 48% hits; in the data active = inhibition above about 17%;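 also: 0% = agonist challenge with vehicle and 100% = vehicle alone without agonist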
Numbers without * were called inactive.

Results for O=C(N/N=C/c1ccc2cccc(OCc3ccccc3)c2n1)c1ccc(Cl)cc1 ?
OXTR potentiator: -21.2; CHO parental Ca: -15.1; OX1R antag-1: -2.0; OX1R antag-2: 79.2*; OXTR ag: -1.4; V1aR counter: 1.7; OX1R HTRF confirm: 37.0; CHO-K1 HTRF cnt: -2.0

How did NS(=O)(=O)c1ccc(NCCCn2ccnc2)c([N+](=O)[O-])c1 do in these assays?
OXTR potentiator: -4.8; CHO parental Ca: 7.4; OX1R antag-1: 7.4; OX1R antag-2: 80.5*; OXTR ag: 0.3; V1aR counter: 0.2; OX1R HTRF confirm: 52.0; CHO-K1 HTRF cnt: 49.8*

What do the screens show for `CC(=O)Nc1cccc(-c2nc3ccccc3o2)c1`?
OXTR potentiator: -9.8; CHO parental Ca: -11.3; OX1R antag-1: 24.6; OX1R antag-2: 80.2*; OXTR ag: 0.4; V1aR counter: 0.4; OX1R HTRF confirm: 65.9*; CHO-K1 HTRF cnt: 1.3

How did CC(=O)Nc1ccc2c(c1)c1ccccc1n2C(C)=O do in these assays?
OXTR potentiator: -4.7; CHO parental Ca: -12.3; OX1R antag-1: -0.5; OX1R antag-2: 77.5*; OXTR ag: -1.6; V1aR counter: -0.5; OX1R HTRF confirm: 71.3*; CHO-K1 HTRF cnt: 14.2

Results for O=C(Nc1ccc(S(=O)(=O)N2CCCC2)cc1)C1CC(=O)N(CCc2ccc(F)cc2)C1 (stereo unspecified) ?
OXTR potentiator: -5.0; CHO parental Ca: -6.1; OX1R antag-1: -6.4; OX1R antag-2: -3.2; OXTR ag: 0.6; V1aR counter: 0.8

Results for COc1cc(C(=O)NNC(=O)CNC(=O)C2CCCCC2)ccc1OC(C)C ?
OXTR potentiator: -6.3; CHO parental Ca: -7.0; OX1R antag-1: 11.2; OX1R antag-2: 7.0; OXTR ag: 0.4; V1aR counter: 0.2

What do the screens show for `COc1cnc(-c2cccc(C(F)(F)F)c2)[nH]c1=O`?
OXTR potentiator: -26.8; CHO parental Ca: -1.0; OX1R antag-1: -5.5; OX1R antag-2: 14.0; OXTR ag: -1.4; V1aR counter: 0.8

Results for COc1cc(C(=S)N2CCOCC2)ccc1OC(=O)c1cc(OC)c(OC)c(OC)c1 ?
OXTR potentiator: -16.5; CHO parental Ca: -14.8; OX1R antag-1: -40.3; OX1R antag-2: 13.9; OXTR ag: 3.2; V1aR counter: 7.1

Results for O=C(O)CCCCCNc1ccc2nsnc2c1[N+](=O)[O-] ?
OXTR potentiator: -3.3; CHO parental Ca: -1.0; OX1R antag-1: 0.4; OX1R antag-2: 117.0*; OXTR ag: -0.3; V1aR counter: -0.5; OX1R HTRF confirm: 74.3*; CHO-K1 HTRF cnt: 112.5*

Results for COc1cc(OC)cc(C(=O)N[C@H](C(=O)NCc2ccc(F)cc2)C(C)C)c1 ?
OXTR potentiator: -3.1; CHO parental Ca: -18.9; OX1R antag-1: -20.4; OX1R antag-2: -4.6; OXTR ag: -2.0; V1aR counter: -0.5

What do the screens show for `O=C(NNc1c2ccccc2nc2ccccc12)c1ccccc1Cl`?
OXTR potentiator: -9.0; CHO parental Ca: 1.0; OX1R antag-1: -13.8; OX1R antag-2: 82.8*; OXTR ag: -0.5; V1aR counter: 0.7; OX1R HTRF confirm: 50.0; CHO-K1 HTRF cnt: -1.0

Results for Cc1cc(OCC(=O)NCCc2c[nH]c3ccccc23)c2c(C)c(C)c(=O)oc2c1 ?
OXTR potentiator: -9.2; CHO parental Ca: -7.9; OX1R antag-1: -32.4; OX1R antag-2: 86.0*; OXTR ag: 0.3; V1aR counter: -0.1; OX1R HTRF confirm: 32.7; CHO-K1 HTRF cnt: 5.1

How did Cc1cc(C)c2c(N)c(C(=O)Nc3ccc([N+](=O)[O-])cc3)sc2n1 do in these assays?
OXTR potentiator: -7.9; CHO parental Ca: -12.3; OX1R antag-1: -18.8; OX1R antag-2: 7.8; OXTR ag: 0.6; V1aR counter: 1.5

What do the screens show for `O=[N+]([O-])c1ccc(-[n+]2nc(-c3ccccc3)nn2-c2ccccc2)cc1`?
OXTR potentiator: -8.9; CHO parental Ca: -3.1; OX1R antag-1: -1.5; OX1R antag-2: 81.1*; OXTR ag: 0.4; V1aR counter: 0.6; OX1R HTRF confirm: 52.6; CHO-K1 HTRF cnt: 78.8*

Results for CC(=O)Nc1ccc(Nc2ccc3nonc3c2[N+](=O)[O-])cc1 ?
OXTR potentiator: -1.6; CHO parental Ca: -0.7; OX1R antag-1: -4.2; OX1R antag-2: active; OXTR ag: 1.1; V1aR counter: 1.9; OX1R HTRF confirm: 54.7*; CHO-K1 HTRF cnt: 93.1*

How did O=C(/C=C/c1ccc([N+](=O)[O-])cc1)Nc1cccnc1 do in these assays?
OXTR potentiator: -8.5; CHO parental Ca: -14.2; OX1R antag-1: 8.2; OX1R antag-2: 95.1*; OXTR ag: -0.6; V1aR counter: 0.5; OX1R HTRF confirm: 44.3; CHO-K1 HTRF cnt: 26.6*

Results for C=CCN(C(=O)c1csnn1)C(C(=O)NC1CCCC1)c1ccc(F)cc1 (stereo unspecified) ?
OXTR potentiator: 7.5; CHO parental Ca: -10.9; OX1R antag-1: -26.7; OX1R antag-2: 16.4; OXTR ag: -1.0; V1aR counter: -0.2

What do the screens show for `CCn1cc(CN(C)C(=O)/C=C/c2ccc([N+](=O)[O-])cc2)c(C)n1`?
OXTR potentiator: -5.5; CHO parental Ca: -3.0; OX1R antag-1: -0.3; OX1R antag-2: 92.0*; OXTR ag: 0.8; V1aR counter: 2.8; OX1R HTRF confirm: 34.9; CHO-K1 HTRF cnt: 35.1*

How did CCC(=O)NC1=C(Nc2ccc(N)cc2)C(=O)c2ccccc2C1=O do in these assays?
OXTR potentiator: 6.1; CHO parental Ca: -18.5; OX1R antag-1: -18.0; OX1R antag-2: 82.1*; OXTR ag: -0.1; V1aR counter: -0.9; OX1R HTRF confirm: 71.1*; CHO-K1 HTRF cnt: 120.9*

What do the screens show for `COc1ccc(-n2nc([N+](=O)[O-])c(=NCCc3ccc(OC)c(OC)c3)n2O)cc1`?
OXTR potentiator: -11.3; CHO parental Ca: 0.5; OX1R antag-1: -8.6; OX1R antag-2: 84.4*; OXTR ag: 15.9; V1aR counter: 4.8; OX1R HTRF confirm: 46.2; CHO-K1 HTRF cnt: 54.5*

What do the screens show for `COc1cccc(NC(=O)CSc2nc3ccccc3c(=O)n2CCCC(=O)NCC2CCCO2)c1` (stereo unspecified)?
OXTR potentiator: -5.2; CHO parental Ca: -27.2; OX1R antag-1: -12.6; OX1R antag-2: 17.3; OXTR ag: 1.5; V1aR counter: 4.3

How did COc1ccc2nc3oc(C(=O)N4CCC(C(N)=O)CC4)cc3cc2c1 do in these assays?
OXTR potentiator: -12.3; CHO parental Ca: -6.0; OX1R antag-1: -4.7; OX1R antag-2: 154.2*; OXTR ag: 0.2; V1aR counter: -0.1; OX1R HTRF confirm: 27.7; CHO-K1 HTRF cnt: 37.5*
